Reference: ChEMBL document CHEMBL4699432, “Rational design, synthesis and testing of novel tricyclic topoisomerase inhibitors for the treatment of bacterial infections part 1” (RSC Med Chem, 2020)
≈ marks a conversion by molar mass, not a printed value.

Legend:
Staphylococcus aureus [1] = assay: Antibacterial activity against Staphylococcus aureus ATCC 29213 assessed as reduction in bacterial growth by CLSI method based broth microdilution assay; format: functional
[2] = Cytotoxicity against human HepG2 cells; format: cell-based
Streptococcus pneumoniae = assay: Antibacterial activity against Streptococcus pneumoniae ATCC 49619 assessed as reduction in bacterial growth by CLSI method based broth microdilution assay; format: functional
Method in brief: (§1)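 MIC by broth microdilution following CLSI guidelines for culturing and susceptibility testing; each determination run in triplicate. Agar dilution was used instead only ahead of frequency-of-resistance work.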

[3] = Lipophilicity, logD of the compound at pH 7.4; format: physicochemical; conditions: buffer
[4] = Thermodynamic solubility of compound at physiological pH; format: physicochemical; conditions: read-out: Therm_solubility
Cytochrome P450 3A4 = Cytochrome P450 3A4 (Homo sapiens, UniProt P08684); assay: Inhibition of CYP3A4 (unknown origin)
Cytochrome P450 2C19 = Cytochrome P450 2C19 (Homo sapiens, UniProt P33261); assay: Inhibition of CYP2C19 (unknown origin)
Staphylococcus aureus [5] = assay: Antibacterial activity against methicillin-resistant Staphylococcus aureus NRS74 assessed as reduction in bacterial growth by CLSI method based broth microdilution assay; format: functional
Cytochrome P450 2D6 = Cytochrome P450 2D6 (Homo sapiens, UniProt P10635); assay: Inhibition of CYP2D6 (unknown origin)
Cytochrome P450 1A2 = target: T1, Cytochrome P450 1A2 (Homo sapiens, UniProt P05177); assay: Inhibition of CYP1A2 (unknown origin)
T1 sequence (P05177 whole entry): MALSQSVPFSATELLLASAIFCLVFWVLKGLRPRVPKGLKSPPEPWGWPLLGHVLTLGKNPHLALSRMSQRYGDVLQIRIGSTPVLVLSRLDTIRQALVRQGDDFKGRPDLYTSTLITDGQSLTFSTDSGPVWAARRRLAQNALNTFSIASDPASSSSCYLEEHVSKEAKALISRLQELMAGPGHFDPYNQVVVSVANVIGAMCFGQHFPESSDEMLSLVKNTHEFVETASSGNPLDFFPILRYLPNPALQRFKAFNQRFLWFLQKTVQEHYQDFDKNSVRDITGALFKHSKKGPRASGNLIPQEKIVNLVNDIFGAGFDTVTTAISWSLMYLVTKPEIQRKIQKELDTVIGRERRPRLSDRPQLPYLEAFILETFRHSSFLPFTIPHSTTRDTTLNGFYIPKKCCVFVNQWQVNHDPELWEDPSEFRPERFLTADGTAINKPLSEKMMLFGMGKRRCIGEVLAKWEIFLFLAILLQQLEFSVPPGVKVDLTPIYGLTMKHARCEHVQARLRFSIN

Cytochrome P450 2C9 = Cytochrome P450 2C9 (Homo sapiens, UniProt P11712); assay: Inhibition of CYP2C9 (unknown origin)
Staphylococcus aureus [6] = assay: Antibacterial activity against methicillin-resistant Staphylococcus aureus VRS8 assessed as reduction in bacterial growth by CLSI method based broth microdilution assay; format: functional
[7] = target: Voltage-gated inwardly rectifying potassium channel KCNH2 (Homo sapiens, UniProt Q12809)
Neisseria gonorrhoeae = assay: Antibacterial activity against Neisseria gonorrhoeae assessed as reduction in bacterial growth by CLSI method based broth microdilution assay; format: functional; method in brief: as §1
hERG (KCNH2) = hERG (KCNH2) (Homo sapiens, UniProt Q12809); assay: Inhibition of human ERG at 100 uM relative to control
Staphylococcus aureus [8] = assay: Antibacterial activity against fluoroquinolone and multidrug-resistant Staphylococcus aureus assessed as reduction in bacterial growth by CLSI method based broth microdilution assay; format: functional
Method in brief: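 Run to CLSI guidelines by broth microdilution, in triplicate. Growth was read to give the MIC.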

Chain of Cytochrome P450 2C9 (P11712 whole entry): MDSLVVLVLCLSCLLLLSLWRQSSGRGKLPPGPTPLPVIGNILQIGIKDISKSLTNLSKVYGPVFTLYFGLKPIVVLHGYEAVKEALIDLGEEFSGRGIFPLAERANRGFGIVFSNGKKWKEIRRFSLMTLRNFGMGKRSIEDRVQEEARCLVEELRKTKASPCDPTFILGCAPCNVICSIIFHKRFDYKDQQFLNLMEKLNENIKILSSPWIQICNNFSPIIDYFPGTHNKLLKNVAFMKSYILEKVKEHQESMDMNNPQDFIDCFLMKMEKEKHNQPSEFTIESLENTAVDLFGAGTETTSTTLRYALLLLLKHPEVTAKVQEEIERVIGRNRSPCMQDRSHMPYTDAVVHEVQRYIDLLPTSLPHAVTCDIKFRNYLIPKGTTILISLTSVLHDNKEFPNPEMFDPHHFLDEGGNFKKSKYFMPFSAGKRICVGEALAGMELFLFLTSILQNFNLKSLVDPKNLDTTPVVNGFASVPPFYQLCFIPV
Chain of Cytochrome P450 2C19 (P33261 whole entry): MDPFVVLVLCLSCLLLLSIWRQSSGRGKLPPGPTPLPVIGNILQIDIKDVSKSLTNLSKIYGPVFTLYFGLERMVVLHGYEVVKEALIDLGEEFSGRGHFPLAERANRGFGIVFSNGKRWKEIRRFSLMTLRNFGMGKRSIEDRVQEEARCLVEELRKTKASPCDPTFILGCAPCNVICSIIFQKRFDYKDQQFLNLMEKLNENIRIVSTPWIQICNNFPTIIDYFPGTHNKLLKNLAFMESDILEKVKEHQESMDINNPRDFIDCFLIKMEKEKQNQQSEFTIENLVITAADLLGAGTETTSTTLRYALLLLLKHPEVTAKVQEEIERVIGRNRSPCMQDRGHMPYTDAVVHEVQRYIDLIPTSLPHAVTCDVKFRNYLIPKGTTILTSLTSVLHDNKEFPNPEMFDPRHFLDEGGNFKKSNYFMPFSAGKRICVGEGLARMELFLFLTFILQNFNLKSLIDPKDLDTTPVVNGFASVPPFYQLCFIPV
Chain of Cytochrome P450 3A4 (P08684 whole entry): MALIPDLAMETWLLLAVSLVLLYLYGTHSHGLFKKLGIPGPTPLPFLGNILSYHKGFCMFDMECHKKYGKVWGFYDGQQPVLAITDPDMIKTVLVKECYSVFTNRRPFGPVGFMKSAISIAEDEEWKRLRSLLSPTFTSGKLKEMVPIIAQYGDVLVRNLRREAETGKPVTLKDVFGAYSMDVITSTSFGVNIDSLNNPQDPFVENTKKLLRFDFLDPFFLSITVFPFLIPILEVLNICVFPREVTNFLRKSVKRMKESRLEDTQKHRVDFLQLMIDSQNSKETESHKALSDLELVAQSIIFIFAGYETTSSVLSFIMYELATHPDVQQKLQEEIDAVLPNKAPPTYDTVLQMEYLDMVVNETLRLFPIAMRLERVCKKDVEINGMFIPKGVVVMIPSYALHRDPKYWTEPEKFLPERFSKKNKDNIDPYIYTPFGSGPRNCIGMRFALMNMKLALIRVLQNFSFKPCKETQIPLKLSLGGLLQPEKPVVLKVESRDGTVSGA
Chain of Cytochrome P450 2D6 (P10635 whole entry): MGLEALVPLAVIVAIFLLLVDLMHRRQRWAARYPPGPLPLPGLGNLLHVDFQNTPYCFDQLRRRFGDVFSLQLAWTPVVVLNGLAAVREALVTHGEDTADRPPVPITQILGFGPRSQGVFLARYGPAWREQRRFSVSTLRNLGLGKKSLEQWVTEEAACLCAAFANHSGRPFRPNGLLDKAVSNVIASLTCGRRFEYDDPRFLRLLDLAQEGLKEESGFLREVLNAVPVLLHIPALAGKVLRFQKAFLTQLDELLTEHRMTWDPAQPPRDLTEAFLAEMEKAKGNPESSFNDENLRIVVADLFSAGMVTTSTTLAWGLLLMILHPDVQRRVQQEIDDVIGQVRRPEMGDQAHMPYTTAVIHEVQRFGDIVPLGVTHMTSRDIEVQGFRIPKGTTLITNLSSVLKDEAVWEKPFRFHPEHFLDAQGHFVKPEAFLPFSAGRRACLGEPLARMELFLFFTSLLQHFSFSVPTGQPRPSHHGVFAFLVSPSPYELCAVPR
Chain of Voltage-gated inwardly rectifying potassium channel KCNH2 (Q12809 whole entry): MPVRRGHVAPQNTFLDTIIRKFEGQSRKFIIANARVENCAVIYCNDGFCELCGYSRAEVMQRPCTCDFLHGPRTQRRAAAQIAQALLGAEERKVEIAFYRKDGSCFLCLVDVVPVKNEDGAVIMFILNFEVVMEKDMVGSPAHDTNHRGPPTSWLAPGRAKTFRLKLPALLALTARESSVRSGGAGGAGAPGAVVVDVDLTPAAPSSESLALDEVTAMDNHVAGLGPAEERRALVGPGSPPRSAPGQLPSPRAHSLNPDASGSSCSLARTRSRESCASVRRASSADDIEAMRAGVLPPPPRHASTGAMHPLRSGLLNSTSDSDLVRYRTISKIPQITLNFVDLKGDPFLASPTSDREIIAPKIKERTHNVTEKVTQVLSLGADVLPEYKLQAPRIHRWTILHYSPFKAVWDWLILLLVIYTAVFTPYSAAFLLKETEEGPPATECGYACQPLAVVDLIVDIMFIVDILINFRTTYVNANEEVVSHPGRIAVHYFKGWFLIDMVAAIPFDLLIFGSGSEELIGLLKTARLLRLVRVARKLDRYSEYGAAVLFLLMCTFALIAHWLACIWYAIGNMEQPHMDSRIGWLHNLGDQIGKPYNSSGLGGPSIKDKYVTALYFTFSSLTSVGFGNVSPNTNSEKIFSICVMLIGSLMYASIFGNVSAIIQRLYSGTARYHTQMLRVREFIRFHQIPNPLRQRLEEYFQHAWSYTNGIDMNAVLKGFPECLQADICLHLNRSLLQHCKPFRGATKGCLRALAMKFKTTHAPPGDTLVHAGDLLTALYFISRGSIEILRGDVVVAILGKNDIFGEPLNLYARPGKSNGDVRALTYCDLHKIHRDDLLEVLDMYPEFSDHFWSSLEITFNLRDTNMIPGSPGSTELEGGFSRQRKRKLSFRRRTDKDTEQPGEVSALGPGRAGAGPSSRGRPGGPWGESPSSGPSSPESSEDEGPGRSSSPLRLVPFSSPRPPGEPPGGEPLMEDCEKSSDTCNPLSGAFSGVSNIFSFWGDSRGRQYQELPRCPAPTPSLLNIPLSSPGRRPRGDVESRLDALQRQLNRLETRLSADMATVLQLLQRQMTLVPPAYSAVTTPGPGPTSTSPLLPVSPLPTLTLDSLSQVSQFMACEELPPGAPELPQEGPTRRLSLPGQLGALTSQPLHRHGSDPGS
Chain of hERG (KCNH2) (Q12809 whole entry): as above

Row | Structure (SMILES) | MIC (Staphylococcus aureus [1]) | CC50 [2] | MIC (Streptococcus pneumoniae) | logD [3] | solubility thermodynamic [4] | further results
1 | C[C@H]1COc2c(-c3cc(F)c(N)cc3F)ccc3c4ocnc4c(=O)n1c23 | 0.5 µg/mL (≈ 1.35 µM) |  |  |  |  | 
2 | Cc1nc2c(=O)n(C3CC3)c3c(C)c(-c4cc(F)c(N)cc4F)ccc3c2o1 | 0.03 µg/mL (≈ 0.0787 µM) |  |  |  |  | 
3 | Cc1c(-c2ccc(C(C)N)cc2)ccc2c3ocnc3c(=O)n(C3CC3)c12 (configuration not stated) | 0.5 µg/mL (≈ 1.39 µM) | > 32 µg/mL | 2 µg/mL (≈ 5.56 µM) |  |  | 
4 | Cc1c(-c2ccc(N)cc2)ccc2c3ocnc3c(=O)n(C3CC3)c12 | 0.5 µg/mL (≈ 1.51 µM) |  | 4 µg/mL (≈ 12.1 µM) | 2.59 |  | 
5 | Cc1c(-c2ccc3c(c2)CNC3)ccc2c3ocnc3c(=O)n(C3CC3)c12 | 0.12 µg/mL (≈ 0.336 µM) | > 64 µg/mL | 0.5 µg/mL (≈ 1.4 µM) | 0.75 | 209 µg/mL | 
6 | Cc1c(-c2cc(F)c(CO)cc2F)ccc2c3ocnc3c(=O)n(C3CC3)c12 | 0.06 µg/mL (≈ 0.157 µM) | > 32 µg/mL | 0.25 µg/mL (≈ 0.654 µM) | 3.14 | 1.9 µg/mL | 
7 | Cc1c(-c2ccccc2)ccc2c3ocnc3c(=O)n(C3CC3)c12 | 1 µg/mL (≈ 3.16 µM) |  | 4 µg/mL (≈ 12.6 µM) |  |  | 
8 | Cc1c(-c2ccc3[nH]ncc3c2)ccc2c3oc(CN)nc3c(=O)n(C3CC3)c12 | 0.06 µg/mL (≈ 0.156 µM) | 32 µg/mL (≈ 83 µM) |  |  | 10 µg/mL | IC50 (Cytochrome P450 3A4): 1.3 µM; IC50 (Cytochrome P450 2C19): 800 nM; MIC (Staphylococcus aureus [5]): 0.5 µg/mL (≈ 1.3 µM); IC50 (Cytochrome P450 2D6): 12.7 µM; IC50 (Cytochrome P450 1A2): 12.3 µM; IC50 (Cytochrome P450 2C9): 200 nM; MIC (Staphylococcus aureus [6]): 2 µg/mL (≈ 5.19 µM)
9 | CCn1c(=O)c2ncoc2c2ccc(-c3cc(F)c(N)cc3F)c(C)c21 | 2 µg/mL (≈ 5.63 µM) |  |  |  |  | 
10 | Nc1cc(F)c(-c2ccc3c4ocnc4c(=O)n(C4CC4)c3c2)cc1F | 2 µg/mL (≈ 5.66 µM) |  |  |  |  | 
11 | Cc1c(-c2ccc(N)c(C#N)c2)ccc2c3ocnc3c(=O)n(C3CC3)c12 | 0.06 µg/mL (≈ 0.168 µM) | > 4 µg/mL | 0.25 µg/mL (≈ 0.701 µM) | 2.94 |  | 
12 | Nc1cc(F)c(-c2cc3c(cc2F)c2ocnc2c(=O)n3C2CC2)cc1F | 0.25 µg/mL (≈ 0.673 µM) |  |  |  |  | 
13 | Cc1c(-c2cnc3[nH]ncc3c2)ccc2c3oc(CN)nc3c(=O)n(C3CC3)c12 | 0.25 µg/mL (≈ 0.647 µM) | > 128 µg/mL |  |  | 618 µg/mL | MIC (Staphylococcus aureus [5]): 2 µg/mL (≈ 5.18 µM); IC50 [7]: 45.1 µM; MIC (Staphylococcus aureus [6]): 2 µg/mL (≈ 5.18 µM)
14 | Cc1c(-c2ccc3[nH]cnc3c2)ccc2c3ocnc3c(=O)n(C3CC3)c12 | 0.25 µg/mL (≈ 0.701 µM) | > 16 µg/mL | 0.25 µg/mL (≈ 0.701 µM) | 3.03 | < 9 µg/mL | 
15 | Cc1c(-c2cc(F)c(N)cc2F)ccc2c3ocnc3c(=O)n(C3CC3)c12 | 0.03 µg/mL (≈ 0.0817 µM) | > 128 µg/mL | 1 µg/mL (≈ 2.72 µM) | 2.96 | 3 µM | IC50 (Cytochrome P450 3A4): > 30 µM; IC50 (Cytochrome P450 2C19): > 30000 nM; MIC (Neisseria gonorrhoeae): 0.06 µg/mL (≈ 0.163 µM); MIC (Staphylococcus aureus [5]): 0.06 µg/mL (≈ 0.163 µM); inhibition at 100 µM (hERG (KCNH2)): 3%; IC50 (Cytochrome P450 2D6): > 30 µM; IC50 (Cytochrome P450 1A2): > 30 µM; IC50 (Cytochrome P450 2C9): > 30000 nM; MIC (Staphylococcus aureus [6]): 0.5 µg/mL (≈ 1.36 µM); MIC90 (Staphylococcus aureus [8]): 0.25 µg/mL (≈ 0.681 µM)
16 | Cc1c(-c2ccc(N)nn2)ccc2c3ocnc3c(=O)n(C3CC3)c12 | > 64 µg/mL |  | > 64 µg/mL |  |  | 
17 | Cc1c(-c2cc(F)c(N)cc2F)ccc2c3oc(CN)nc3c(=O)n(C3CC3)c12 | 0.06 µg/mL (≈ 0.151 µM) | > 64 µg/mL |  |  | 36 µg/mL | IC50 (Cytochrome P450 3A4): 12.9 µM; IC50 (Cytochrome P450 2C19): 500 nM; MIC (Staphylococcus aureus [5]): 0.06 µg/mL (≈ 0.151 µM); IC50 (Cytochrome P450 2D6): 11.3 µM; IC50 (Cytochrome P450 1A2): 7.5 µM; IC50 (Cytochrome P450 2C9): 300 nM; MIC (Staphylococcus aureus [6]): 4 µg/mL (≈ 10.1 µM)
18 | Cc1c(-c2ccc(N)c(F)c2)ccc2c3ocnc3c(=O)n(C3CC3)c12 | 0.12 µg/mL (≈ 0.343 µM) | > 128 µg/mL | 2 µg/mL (≈ 5.72 µM) |  |  | 
19 | Cc1c(-c2ccc3[nH]ncc3c2)ccc2c3ocnc3c(=O)n(C3CC3)c12 | 0.004 µg/mL (≈ 0.0112 µM) | > 16 µg/mL | 0.5 µg/mL (≈ 1.4 µM) | 3.29 | 1.1 µg/mL | 
20 | Cc1c(-c2cnc(N)nc2)ccc2c3ocnc3c(=O)n(C3CC3)c12 | 1 µg/mL (≈ 3 µM) | > 32 µg/mL | 4 µg/mL (≈ 12 µM) | 1.32 | 15 µg/mL | 
21 | Cc1c(-c2ccc3[nH]c(N)nc3c2)ccc2c3ocnc3c(=O)n(C3CC3)c12 | 0.25 µg/mL (≈ 0.673 µM) | > 32 µg/mL | 0.25 µg/mL (≈ 0.673 µM) | 2.52 | 16 µg/mL | 
22 | Cc1c(-c2cnc(N)cn2)ccc2c3ocnc3c(=O)n(C3CC3)c12 | 64 µg/mL (≈ 192 µM) |  | > 128 µg/mL | 1.46 | 6.8 µg/mL | 
23 | CCn1c(=O)c2ncoc2c2cc(F)c(-c3cc(F)c(N)cc3F)c(C)c21 | 1 µg/mL (≈ 2.68 µM) |  |  |  |  | 
24 | Nc1cc(F)c(-c2nc3c(cc2F)c2ocnc2c(=O)n3C2CC2)cc1F | 128 µg/mL (≈ 344 µM) |  |  |  |  | 
25 | Nc1cc(F)c(-c2ccc3c4ocnc4c(=O)n(C4CC4)c3c2Cl)cc1F | 0.25 µg/mL (≈ 0.645 µM) |  |  |  |  | 
26 | Cc1c(-c2ccc(N)cc2F)ccc2c3ocnc3c(=O)n(C3CC3)c12 | 0.12 µg/mL (≈ 0.343 µM) | 16 µg/mL (≈ 45.8 µM) | 1 µg/mL (≈ 2.86 µM) | 3.05 | 1.1 µg/mL | 
27 | Cc1c(-c2cc(F)c(C(=O)O)cc2F)ccc2c3ocnc3c(=O)n(C3CC3)c12 | 64 µg/mL (≈ 161 µM) |  | > 128 µg/mL |  |  | 
28 | Cc1c(-c2ccc3nonc3c2)ccc2c3ocnc3c(=O)n(C3CC3)c12 | 0.25 µg/mL (≈ 0.698 µM) | > 32 µg/mL | 4 µg/mL (≈ 11.2 µM) | 3.03 | < 9 µg/mL | 
